NRP1-CendR mod – modulators of CendR peptide binding to human neuropilin-1; FAM-RPARPAR peptide binding to NRP-1, fluorescence polarization; inhibition, % at 25 µM; AID 602438; O14786; hit rate 0.85% among 360,000;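 active = inhibition or corrected inhibition above about 18%, plus a signal ratio from 0.5 to 1.5, limit read from the data, passing the limit was not always enough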
Target sequence (O14786 whole entry, looked up): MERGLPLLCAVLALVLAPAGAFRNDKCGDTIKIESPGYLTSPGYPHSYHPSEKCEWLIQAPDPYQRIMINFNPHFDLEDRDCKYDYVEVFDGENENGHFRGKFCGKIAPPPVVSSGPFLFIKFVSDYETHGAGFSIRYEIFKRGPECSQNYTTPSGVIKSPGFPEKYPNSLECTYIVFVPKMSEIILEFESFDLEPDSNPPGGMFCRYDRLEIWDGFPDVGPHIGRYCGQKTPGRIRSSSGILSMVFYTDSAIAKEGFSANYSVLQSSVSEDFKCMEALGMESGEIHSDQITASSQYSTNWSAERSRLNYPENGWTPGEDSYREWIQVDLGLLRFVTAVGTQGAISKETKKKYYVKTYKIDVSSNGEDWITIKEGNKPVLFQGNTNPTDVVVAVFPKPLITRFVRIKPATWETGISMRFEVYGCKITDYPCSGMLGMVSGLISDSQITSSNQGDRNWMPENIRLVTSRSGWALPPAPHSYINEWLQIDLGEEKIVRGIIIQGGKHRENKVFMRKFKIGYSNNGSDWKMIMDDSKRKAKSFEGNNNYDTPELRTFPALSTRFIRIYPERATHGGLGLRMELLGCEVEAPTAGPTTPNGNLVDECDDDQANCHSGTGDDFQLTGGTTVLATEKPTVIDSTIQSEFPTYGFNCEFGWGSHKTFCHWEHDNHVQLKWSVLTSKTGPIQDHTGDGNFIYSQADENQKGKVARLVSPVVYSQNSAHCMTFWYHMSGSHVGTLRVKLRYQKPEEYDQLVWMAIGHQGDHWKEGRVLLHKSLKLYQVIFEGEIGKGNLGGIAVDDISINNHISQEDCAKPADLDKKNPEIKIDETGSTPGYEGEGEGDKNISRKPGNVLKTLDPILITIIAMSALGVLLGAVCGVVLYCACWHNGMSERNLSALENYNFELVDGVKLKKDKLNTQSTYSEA
T cruzi repl – T. cruzi replication inhibition; T. cruzi beta-gal in NIH3T3, luminescence, 90 h; inhibition, % (test concentration not listed); hit rate 1.4% among 300,000;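 active = mean inhibition across valid replicates above about 55%, limit read from the data; inconclusive = mean below that limit but half or more replicates reach it; inactive = mean below it, under half of replicates reach it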;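 also: signal also drops with host cell toxicity which is not excluded here; 0% = plate median of DMSO wells and 100% = zero luminescence signal; higher percent means less beta-gal luminescence so fewer parasites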
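System: NIH/3T3 fibroblasts plus reporter T. cruzi. Medium: DMEM plus 2% FBS. Probe or stimulus: 5000 reporter trypomastigotes per well. Compound: single 50 nL compound addition per well in DMSO. Incubation: co-culture of at least 90 h after 3 h attachment. Detection: GalScreen β-gal luminescence, detergent lysis, 60 min. Evaluation: parasite load inhibition, %.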
V-ATPase pHluor – yeast V-ATPase proton transport regulation by pHLuorin; S. cerevisiae, pHLuorin cytosolic pH fluorescence; response, % at 10 µM; hit rate 0.37% among 350,000; AID 504577; in the data active = response mostly above about 7.3%, no sharp cut-off; inactive = mostly below about 5.4%; also: actives read high
CR mimetic SO – yeast age-related superoxide inhibition as caloric restriction mimetic; AID 2690; superoxide response (% of plate mean), % at 10 µM; S. cerevisiae aged cells, superoxide DHE fluorescence; active compounds read low; hit rate 0.18% among 330,000;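 active = superoxide response under a set limit, about three screen SD below normal, cut at about 65% in these data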;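 also: yeast aged for seven days with compound at 30 °C before DHE staining; 100% = average MFI of all compound-treated wells on the plate with controls excluded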
AI-2 QS mod – modulates the Vibrio harveyi AI-2 quorum sensing system. activity change, % at 7.5 µM. hit rate 0.4% among 300,000. Vibrio harveyi JMH597 AI-2 luminescence/OD600 ratio, 9 h; active compounds read low; strain lacks LuxN and CqsS sensors; 0 = neutral-control median; in the data active = activity change below about -75%, passing the limit was not always enough; inconclusive = no clear call, values can overlap the other calls;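 also: luminescence divided by OD600 gain over 9 h not by final OD600 alone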
HIF activator – HIF pathway transcriptional activation. U2OS HRE-luciferase reporter, luminescence; normalized: DMSO 0%, desferrioxamine 100%. activation, % at 7.5 µM (by protocol). hit rate 0.32% among 300,000. AID 1910;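 active = mean activation of at least 10% of the iron chelator positive control signal, with at least half of replicates also reaching 10%; inconclusive = mean and replicate majority disagree about reaching 10%; inactive = mean and most replicates under 10%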
Active calls of the source: *; ? = inconclusive; · = not tested or not shown. Shown are actives, neighbours in structure and some others; about 3% of the full set was active somewhere.

SMILES	NRP1-CendR mod	T cruzi repl	V-ATPase pHluor	CR mimetic SO	AI-2 QS mod	HIF activator
Cc1ccccc1NC(=S)N(CCCN1CCOCC1)Cc1cccnc1	0	5	-1	102	35	-1
CN1CCN(S(=O)(=O)c2cccc(C(=O)N(c3ccccn3)C3CCCCC3)c2)CC1	5	-4	-2	109	10	0
O=C(Nc1ccccc1)C(Cc1ccccc1)c1ccccc1 (stereo unspecified)	-6	·	-2	·	·	·
CC1CCCC(C)N1C(=O)CSc1nc2ccccc2s1 (stereo unspecified)	-17	17	-3	100	49	1
O=C(O)c1cc2nc(-c3cccs3)cc(C(F)(F)F)n2n1	29*	-16	0	97	40	0
Oc1ccc2[nH]cnc2c1CN1CCCCC1	25*	-3	0	99	13	-1
CC1(C)N=C(N)N=C(N)N1c1cc(Cl)ccc1Cl	-1	·	2	·	·	·
CS(=O)(=O)c1ccc2nc(NC(=O)CCC(=O)c3cccs3)sc2c1	-14	5	2	115	-96*	1
Cc1cccc(Cc2c(C)nc3c(C(=O)NCc4ccco4)cnn3c2C)c1	-19	16	-7	114	13	-1
Cc1cnc(CN(C)Cc2nc(Cc3cccc(C(F)(F)F)c3)no2)[nH]1	-2	13	1	103	33	0
O=C(NNC(=S)NC(=O)c1cccc([N+](=O)[O-])c1)c1ccc(Br)cc1	-5	29	-2	114	-212*	0
Cn1c(CO)nc2c3ccccc3ccc21	4	-16	-1	111	8	36*
NS(=O)(=O)c1cccnc1Nc1ccc(Cl)c(Cl)c1	0	13	1	141	-11	0
CCOC(=O)C1CCCN(Cc2ccc(OCc3ccccc3)cc2)C1 (stereo unspecified)	12	62*	0	99	-64	-18
CCS(=O)(=O)c1ncc(Cl)c(C(=O)Nc2ccc(S(=O)(=O)N3CCC(C)CC3)cc2)n1	-20	62*	-2	93	31	·
COc1ccccc1OCCNC(=O)c1ccc(S(=O)(=O)N(C)C)cc1	-1	-5	-7	98	-6	0
c1ccc(COc2ccc(OCCN3CCCC3)cc2)cc1	2	55*	0	80	10	3
COc1ccc(Cl)cc1S(=O)(=O)N1CCN(c2ccc(F)cc2)CC1	29*	34	4	101	20	0
O=C(NCc1ccc(F)cc1)c1ccc(S(=O)(=O)Nc2cccc(C(F)(F)F)c2)cc1	2	-28	-1	121	47	-1
CCc1ccc(CN(Cc2cccnc2)C(=O)/C=C/c2ccc(OC)cc2)cc1	-158	64*	-2	102	3	0
O=C(Nc1cnn(Cc2c(Cl)cccc2Cl)c1)C(c1ccccc1)c1ccccc1	-5	55*	2	101	-27	-1
Cn1c(=O)c2nc3ccccc3nc2n(C)c1=O	9	-6	-1	105	15	-1
CC(=O)Nc1ccc(NC(=O)COc2ccc(S(=O)(=O)N3CCCC3)cc2)cc1	2	7	1	84	18	0
C/C(=N\NC(=O)COc1ccccc1-c1ccccc1)c1ccc(O)cc1O	-12	77*	-2	101	6	2
O=C(C[C@H]1C/C=C\C[C@H](Cc2ccc(F)cc2)C(=O)O[C@@H](c2ccccc2)CNC1=O)NCCO	22*	·	-1	87	·	·
SMILES	NRP1-CendR mod	T cruzi repl	V-ATPase pHluor	CR mimetic SO	AI-2 QS mod	HIF activator
Cc1ccc(C)c(NC(=S)NC(NC(=O)OCc2ccccc2)C(Cl)(Cl)Cl)c1 (stereo unspecified)	-8	17	2	91	14	-10
O=C(CCC1CCCN(c2ncccn2)C1)NCc1ccccc1F (stereo unspecified)	7	9	-4	112	50	0
Cn1cc(S(=O)(=O)CC(=O)N2CCCc3ccccc32)c2ccccc21	1	-4	-1	107	9	0
O=C(c1cc(COc2cccc3cccnc23)on1)N1CCC[C@H]1CO	-10	·	1	·	·	·
CCn1c(SCC(=O)c2ccccc2)nnc1-c1cccs1	32*	5	3	97	8	3
CC(C)Cc1ccc(S(=O)(=O)Nc2ccc3[nH]c(=O)[nH]c3c2)cc1	1	-23	3	90	-11	-1
C=CCN(C(=O)c1csnn1)C(C(=O)NCc1ccccc1)c1c(F)cccc1Cl (stereo unspecified)	27*	9	-3	96	13	0
COc1c(Cl)cc(Cl)cc1CNCCNCC(C)O (stereo unspecified)	6	16	0	115	7	0
COc1cc(/C=N/NC(=O)CC2C(=O)NN=C2C)ccc1O (stereo unspecified)	3	-8	-4	93	16	0
COCCNC(=O)/C(C#N)=C/c1cc(C)n(C2CCCCC2)c1C	1	12	-2	94	11	1
COc1ccc(CN2CCCC(CNC(=O)c3ccc(F)cc3)C2)c(F)c1 (stereo unspecified)	10	36	-1	88	15	0
CCOC(=O)C(NC(C)=O)C(=O)Nc1ccc(C(C)C)cc1 (stereo unspecified)	26*	7	5	103	21	0
Cc1ccc(-n2c(C)cc(/C=N/NC(N)=S)c2C)cc1	4	65*	5	72	33	1
Cc1c(C(=O)N2CCC(Cc3ccccc3)CC2)sc2ncnc(N3CCC(C)CC3)c12	-12	72*	1	99	16	0
CCOc1ccc2nc(NC(=O)C3CCCN(S(=O)(=O)c4cccs4)C3)sc2c1 (stereo unspecified)	0	61*	1	92	20	0
Cc1ccc(C)c(N(CC(=O)NC2CCCC2)C(=O)c2cc3cc4cc(C)ccc4nc3s2)c1	-4	6	3	103	10	0
CCCNC(=O)c1ccc2c(c1)C1C3CCC(C3)C1C(c1ccccc1)N2 (stereo unspecified)	0	11	19*	88	9	-1
CCCOc1cc(N(CC)CC)ccc1/C=C(/C#N)c1nc2ccc(C)cc2[nH]1	126	64*	-4	101	37	2
CCCCC(=O)NC(c1ccc(Cl)cc1Cl)c1ccc2cccnc2c1O (stereo unspecified)	-1	64*	6	98	-11	28*
Cn1c(COc2ccc(F)cc2)nc2ccccc21	23*	20	6	88	9	4
